Here are results for 35 compounds from ChEMBL document CHEMBL1156888, “The first low microM SecA inhibitors” (Bioorg Med Chem, 2010).

Activity calls are given as the source filed them. The rule behind the calls is not given here.

Broadly, the IC50 is the concentration at which inhibition is half-maximal.

Assay [1] relates to Escherichia coli. Briefly: Inhibition of Escherichia coli SecA N-terminal fragment EcN68 assessed as phosphate release at 100 uM by Malachite green assay. The essentials: (§1)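 ATPase of truncated E. coli SecA N68 (lacks C-terminal regulatory domain), 2.25 µg per reaction, with 2 mM ATP in 50 mM Tris-HCl pH 7.6, 20 mM KCl, 20 mM NH4Cl, 1 mM DTT, 2 mM Mg(OAc)2, 10% DMSO. Run at 40 °C for 20 min, stopped with malachite green then citric acid, 40 min at room temperature, A660 read. Activity remaining expressed as percent of compound-free control. At least triplicate, SEM.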

The subject of assay [2] is Escherichia coli. Nature of the assay: Inhibition of Escherichia coli SecA N-terminal fragment EcN68 assessed as phosphate release at 30 uM by Malachite green assay. The essentials: as §1
The nature of assay [3]: Inhibition of Escherichia coli full length SecA assessed as phosphate release by Malachite green assay. In short, it runs like this:
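Full-length SecA (5 µg) in 50 µL with 2 mM ATP, 50 mM Tris-HCl pH 7.6, 20 mM KCl, 20 mM NH4Cl, 1 mM DTT, 2 mM Mg(OAc)2, 10% DMSO; 40 °C, 40 min. Stopped with malachite green then 34% citric acid; 40 min room temperature, A660. Activity as percent of no-compound controls; at least triplicate.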

Assay [4] in a line: Inhibition of Escherichia coli SecA N-terminal fragment EcN68 assessed as phosphate release by Malachite green assay. The essentials: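 Truncated SecA lacking the C-terminal regulatory domain (2.25 µg) in 50 µL with 2 mM ATP, 50 mM Tris-HCl pH 7.6, 20 mM KCl, 20 mM NH4Cl, 1 mM DTT, 2 mM Mg(OAc)2, 10% DMSO; 40 °C, 20 min. Stopped with malachite green then 34% citric acid; 40 min room temperature, A660. Percent remaining ATPase versus no-compound controls; at least triplicate.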

The subject of assay [5] is Escherichia coli. Nature of the assay: Inhibition of Escherichia coli SecA N-terminal fragment EcN68 assessed as phosphate release at 5 uM by Malachite green assay. In short, it runs like this:
as §1

In assay [6] the test system is Escherichia coli. Briefly: Antimicrobial activity against wild type Escherichia coli MC4100 after 10 to 12 hrs. The class given is functional, organism-based. In short, it runs like this: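 E. coli K-12 wild-type strain MC4100. Log-phase cells (OD600 ~0.5 to 1.0) diluted to OD600 0.05, compounds added from 100% DMSO stocks, final 5% DMSO. Cultured with shaking at 37 °C, 1050 rpm, for 10 to 12 h.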

In assay [7] the test system is Escherichia coli. Briefly: Antimicrobial activity against permeability mutant Escherichia coli NR698 after 10 to 12 hrs. The class given is functional, organism-based. The essentials: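 Outer-membrane-permeable MC4100 imp4213 mutant; log-phase cells (OD600 ~0.5–1.0) diluted to OD600 0.05, compounds added from 100% DMSO stocks, cultures with 5% DMSO final, shaken at 37 °C, 1050 rpm, 10–12 h.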

Consider `Cc1onc(-c2c(Cl)cccc2Cl)c1C(=O)Nc1ccc(F)c(Cl)c1`, for which the inhibition result with Escherichia coli [1] was “inactive”.
For the compound `CCc1ccc(-c2nc(SCc3ccccc3)[nH]c(=O)c2C#N)cc1`, the inhibition entry with Escherichia coli [2] was “Active”.
`Cc1ccc(NC(=O)c2c(-c3c(Cl)cccc3Cl)noc2C)c(C)c1`: the inhibition entry in the assay on Escherichia coli [1] was “inactive”.
On the same count and under the same terms, to `Cc1onc(-c2c(Cl)cccc2Cl)c1C(=O)N1CCCCC1` belongs “inactive”; to `O=[N+]([O-])c1cccc2oc(SCc3ccc(CSc4nc5c([N+](=O)[O-])cccc5o4)cc3)nc12`, “Active”.
With `Cc1onc(-c2c(Cl)cccc2Cl)c1C(=O)NCc1cccc(Br)c1`, the inhibition result with Escherichia coli [1] is “inactive”.
On to `Cc1onc(-c2c(Cl)cccc2Cl)c1C(=O)NC1CCC(C)CC1` (stereo not drawn), for which the inhibition result in the assay with Escherichia coli [1] was “inactive”.
Still for that read-out and setting: to `c1ccc2oc(SCc3ccc(CSc4nc5ccccc5o4)cc3)nc2c1` belongs “Active”.
For `N#Cc1c(-c2ccc(Br)cc2)nc(SCc2ccc(CSC3=NC(=O)C(C#N)C(c4ccc(Br)cc4)=N3)cc2)[nH]c1=O` (stereo not drawn), the inhibition result with Escherichia coli [2], with Escherichia coli [1] and with Escherichia coli [5] was “Active” each time. Moreover, the figures for the half-maximal inhibitory concentration (IC50) in assay [3] and in assay [4] were 20 µM and 2 µM, respectively.
For the compound `N#Cc1c(-c2ccc(Br)cc2)nc(SCc2ccccc2)[nH]c1=O`, the inhibition result with Escherichia coli [2] was “Active”.
Consider `Cc1onc(-c2c(Cl)cccc2Cl)c1C(=O)N1CCSCC1`, for which the inhibition entry in the assay with Escherichia coli [1] was “inactive”.
`Cc1ccc2oc(SCc3ccc(CSc4nc5cc(C)ccc5o4)cc3)nc2c1`: the inhibition result in the assay on Escherichia coli [1] was “Active”.
As for `Cc1onc(-c2c(F)cccc2Cl)c1C(=O)Nc1ccc(Sc2ccccc2)nc1Sc1ccccc1`, the inhibition entry with Escherichia coli [1] is “Active”.
With `N#Cc1c(-c2ccc(-c3ccccc3)cc2)nc(SCc2ccc(CSC3=NC(=O)C(C#N)C(c4ccc(-c5ccccc5)cc4)=N3)cc2)[nH]c1=O` (stereo not drawn), in the assay on Escherichia coli [6], the MIC result is “inactive”. In addition, the inhibition entry in the assay on Escherichia coli [2], in the assay with Escherichia coli [1] and in the assay on Escherichia coli [5] was “Active” throughout. Further, the half-inhibitory concentration (IC50) in assay [3] came to 50 µM; in assay [4], 2 µM.
Regarding `Cc1onc(-c2c(Cl)cccc2Cl)c1C(=O)Nc1ccccc1F`, in the assay on Escherichia coli [1], the inhibition entry is “inactive”.
Regarding `Clc1ccc2oc(SCc3ccc(CSc4nc5cc(Cl)ccc5o4)cc3)nc2c1`, the inhibition result with Escherichia coli [1] was “Active”.
On to `CC(C)c1ccc(-c2nc(SCc3ccccc3)[nH]c(=O)c2C#N)cc1`, for which the inhibition entry in the assay on Escherichia coli [2] is “Active”.
Take `N#Cc1c(-c2cccc3ccccc23)nc(SCc2ccc(CSC3=NC(=O)C(C#N)C(c4cccc5ccccc45)=N3)cc2)[nH]c1=O` (stereo not drawn): the inhibition entry in the assay with Escherichia coli [2], in the assay on Escherichia coli [1] and with Escherichia coli [5] was “Active” in each case.
For `Cc1onc(-c2c(Cl)cccc2Cl)c1C(=O)N1CCOCC1`, the inhibition result in the assay on Escherichia coli [1] was “inactive”.
On to `N#Cc1c(-c2ccccc2)nc(SCc2ccc(CSC3=NC(=O)C(C#N)C(c4ccccc4)=N3)cc2)[nH]c1=O` (stereo not drawn), for which the inhibition entry with Escherichia coli [2] and in the assay with Escherichia coli [1] was “Active” throughout.
Consider `Cc1cc(NC(=O)c2c(-c3c(Cl)cccc3Cl)noc2C)ccc1Br`, for which, in the assay with Escherichia coli [1], the inhibition entry was “inactive”.
`Clc1ccc2nc(SCc3ccc(CSc4nc5ccc(Cl)cc5s4)cc3)sc2c1`: in the assay with Escherichia coli [1], the inhibition entry is “Active”.
With `CCc1ccc(C2=NC(SCc3ccc(CSc4nc(-c5ccc(CC)cc5)c(C#N)c(=O)[nH]4)cc3)=NC(=O)C2C#N)cc1` (stereo not drawn), the inhibition result in the assay on Escherichia coli [2], in the assay with Escherichia coli [1] and in the assay with Escherichia coli [5] was “Active” each time.
For the compound `O=[N+]([O-])c1ccc2oc(SCc3ccc(CSc4nc5cc([N+](=O)[O-])ccc5o4)cc3)nc2c1`, the inhibition result in the assay on Escherichia coli [1] was “Active”.
On to `Cc1cccc(C2=NC(SCc3ccc(CSc4nc(-c5cccc(C)c5)c(C#N)c(=O)[nH]4)cc3)=NC(=O)C2C#N)c1` (stereo not drawn), for which the inhibition entry with Escherichia coli [2] and in the assay on Escherichia coli [1] was “Active” each time.
As to `Cc1onc(-c2c(Cl)cccc2Cl)c1C(=O)NC1CCCCC1`, in the assay on Escherichia coli [1], the inhibition result was “inactive”.
In the case of `Cc1ccccc1NC(=O)c1c(-c2c(Cl)cccc2Cl)noc1C`, in assay [3], the half-maximal inhibitory concentration (IC50) is 60 µM. In the assay with Escherichia coli [1], the inhibition result is “inactive”.
`COc1ccc(C2=NC(SCc3ccc(CSc4nc(-c5ccc(OC)cc5)c(C#N)c(=O)[nH]4)cc3)=NC(=O)C2C#N)cc1` (stereo not drawn): the inhibition result with Escherichia coli [2] and with Escherichia coli [1] was “Active” throughout.
For `Cc1cccc(NC(=O)c2c(-c3c(Cl)cccc3Cl)noc2C)c1`, the inhibition result in the assay on Escherichia coli [1] was “inactive”.
On to `N#Cc1c(-c2cccc3ccccc23)nc(SCc2ccccc2)[nH]c1=O`, for which the inhibition result in the assay on Escherichia coli [2] is “Active”.
Regarding `Cc1onc(-c2c(Cl)cccc2Cl)c1C(=O)Nc1cccc(Cl)c1`, the inhibition result in the assay with Escherichia coli [1] is “inactive”.
Take `Cc1ccc(C2=NC(SCc3ccc(CSc4nc(-c5ccc(C)cc5)c(C#N)c(=O)[nH]4)cc3)=NC(=O)C2C#N)cc1` (stereo not drawn): the inhibition result in the assay with Escherichia coli [2], in the assay on Escherichia coli [1] and with Escherichia coli [5] was “Active” in each case.
As to `Cc1onc(-c2c(Cl)cccc2Cl)c1C(=O)NCc1ccccc1Br`, the inhibition result in the assay on Escherichia coli [1] is “inactive”.
On to `N#Cc1c(-c2ccc(-c3ccccc3)cc2)nc(SCc2ccccc2)[nH]c1=O`, for which the MIC result with Escherichia coli [6] is “inactive”. Further, the MIC entry in the assay on Escherichia coli [7] is “Active”. In addition, the inhibition entry in the assay with Escherichia coli [2] was “Active”.
Take `CC(C)c1ccc(C2=NC(SCc3ccc(CSc4nc(-c5ccc(C(C)C)cc5)c(C#N)c(=O)[nH]4)cc3)=NC(=O)C2C#N)cc1` (stereo not drawn): the inhibition result in the assay on Escherichia coli [2], in the assay on Escherichia coli [1] and with Escherichia coli [5] was “Active” throughout.
